pIC50: −log10 of the molar value. ≈ marks a conversion by molar mass, not a printed value. Calls of active or inactive are those of the source. No cut-off for these calls is given here.
Experiments:
[1] = molecular target: T1, Mitogen-activated protein kinase 1 (Homo sapiens, UniProt P28482); assay: Inhibition of ERK2 in human A375 cells harboring B-RAF V600E mutant assessed as decrease in phospho-ERK2 level after 2 hrs by Cellomics ArrayScanTM VTI imaging analysis; assay type: cell-based, A-375
Homo sapiens [2] = organism: Homo sapiens; assay: Selectivity for ERK (unknown origin) over MET (unknown origin) at 1 uM
Summary of the method: (§1)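 Panel of 125 kinases screened with compound at 1 µM; kinases inhibited above 75% were recorded.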

[3] = Solubility of the compound in aqueous phosphate buffer at 25 degC at pH 7.4 after 24 hrs; assay type: physicochemical
[4] = molecular target: Dual specificity mitogen-activated protein kinase kinase 1 (Homo sapiens, UniProt Q02750); assay: Inhibition of MEK1 (unknown origin) autophosphorylation incubated with enzyme for 20 mins prior to ATP addition by ADP Glo kinase assay in presence of ATP at Km concentration
Homo sapiens [5] = organism: Homo sapiens; assay: Selectivity for ERK (unknown origin) over FAK (unknown origin) at 1 uM; summary of the method: as §1
[6] = 1-Octanol-aqueous phosphate buffer partition coefficient, logD of the compound at pH 7.4; assay type: physicochemical
Summary of the method: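 Partition of compound between 1-octanol and aqueous phosphate buffer, pH 7.4; reported as distribution coefficient.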

Homo sapiens [7] = organism: Homo sapiens; assay: Selectivity for ERK (unknown origin) over C-RAF (unknown origin) at 1 uM; summary of the method: as §1
A-375 = assay: Antiproliferative activity against human A375 cells harboring B-RAF V600E mutant after 72 hrs by Cellomics ArrayScanTM VTI imaging analysis; assay type: functional, cell-based; settings: A-375, 72 h
[8] = molecular target: Mitogen-activated protein kinase; ERK1/ERK2 (Homo sapiens, UniProt P27361+P28482); assay: Inhibition of ERK1/2 in human A375 cells harboring B-RAF V600E mutant assessed as decrease in phospho-RSK level after 2 hrs by Cellomics ArrayScanTM VTI imaging analysis; assay type: cell-based; settings: a-375
[9] = molecular target: T1, Mitogen-activated protein kinase 1; assay: Inhibition of MEK U911-activated ERK2 (unknown origin) using Erktide as substrate preincubated with enzyme for 20 mins prior to substrate addition by RapidFire Mass Spectrometry in presence of ATP at higher concentration
Homo sapiens [10] = organism: Homo sapiens; assay: Selectivity for ERK (unknown origin) over CDK7 (unknown origin) at 1 uM; summary of the method: as §1
[11] = molecular target: T1, Mitogen-activated protein kinase 1; assay: Inhibition of MEK U911-activated ERK2 (unknown origin) using Erktide as substrate preincubated with enzyme for 20 mins prior to substrate addition by RapidFire Mass Spectrometry in presence of ATP at Km concentration
Homo sapiens [12] = organism: Homo sapiens; assay: Selectivity for ERK (unknown origin) over MEK1 (unknown origin) at 1 uM; summary of the method: as §1
Homo sapiens [13] = organism: Homo sapiens; assay: Selectivity for ERK (unknown origin) over DYRK2 (unknown origin) at 1 uM; summary of the method: as §1
Hepatocyte = assay: Intrinsic clearance in rat hepatocytes; assay type: ADME, cell-based
Homo sapiens [14] = organism: Homo sapiens; assay: Selectivity for ERK (unknown origin) over FLT1 (unknown origin) at 1 uM; summary of the method: as §1
[15] = Intrinsic clearance in human liver microsomes; assay type: ADME; settings: read-out: CLH
Homo sapiens [16] = organism: Homo sapiens; assay: Selectivity for ERK (unknown origin) over AUR-B (unknown origin) at 1 uM; summary of the method: as §1
Homo sapiens [17] = organism: Homo sapiens; assay: Selectivity for ERK (unknown origin) over AUR-C (unknown origin) at 1 uM; summary of the method: as §1
Homo sapiens [18] = organism: Homo sapiens; assay: Selectivity for ERK (unknown origin) over AXL (unknown origin) at 1 uM; summary of the method: as §1
Homo sapiens [19] = organism: Homo sapiens; assay: Selectivity for ERK (unknown origin) over CDK1 (unknown origin) at 1 uM; summary of the method: as §1
Homo sapiens [20] = organism: Homo sapiens; assay: Selectivity for ERK (unknown origin) over IGF-1R (unknown origin) at 1 uM; summary of the method: as §1
Homo sapiens [21] = organism: Homo sapiens; assay: Selectivity for ERK (unknown origin) over TRKA (unknown origin) at 1 uM; summary of the method: as §1
Homo sapiens [22] = organism: Homo sapiens; assay: Selectivity for ERK (unknown origin) over IR (unknown origin) at 1 uM; summary of the method: as §1
[23] = GSH reactivity assessed as half life
[24] = molecular target: T1, Mitogen-activated protein kinase 1; assay: Covalent binding to ERK2 (unknown origin) after 2 hrs by mass spectrometry
Summary of the method: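 ERK2 protein incubated with compound at 3-fold molar excess over protein, room temperature, 2 hours; sample diluted 10-fold and loaded immediately for intact-mass MS.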

[25] = Stability in pH 7.4 buffer assessed as drug hydrolysis; assay type: physicochemical
Summary of the method: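 Compound held in pH 7.4 buffer alone at 37 °C, monitored over 11 hrs for hydrolysis.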

Dual specificity mitogen-activated protein kinase kinase 1, sequence (Q02750 whole entry): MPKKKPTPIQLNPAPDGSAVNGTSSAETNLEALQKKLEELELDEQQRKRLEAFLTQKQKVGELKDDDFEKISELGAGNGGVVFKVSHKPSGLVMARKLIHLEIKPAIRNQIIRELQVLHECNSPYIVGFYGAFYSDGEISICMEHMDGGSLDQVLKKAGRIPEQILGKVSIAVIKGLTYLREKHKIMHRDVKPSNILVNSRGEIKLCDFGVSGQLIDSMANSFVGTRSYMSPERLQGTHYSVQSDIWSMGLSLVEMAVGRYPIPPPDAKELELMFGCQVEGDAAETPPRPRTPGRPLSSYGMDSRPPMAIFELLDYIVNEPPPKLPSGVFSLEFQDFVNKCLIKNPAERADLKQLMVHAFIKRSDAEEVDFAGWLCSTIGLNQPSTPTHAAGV

SMILES	pIC50 [1]	solubility at 24 h [3]	pIC50 [4]	logD [6]	Selectivity ratio (Homo sapiens [7])	pIC50 (A-375)	IC50 [8]	pIC50 [9]	pIC50 [11]	CLH (Hepatocyte)	microsomal CLint [15]	also measured
CNC(=O)c1ccc(F)cc1Nc1cc(NC2CCOCC2)ncc1C(F)(F)F	5.68	8.8 µM (≈ 3.63 µg/mL)	< 5.00	3.4	4	5.47	2400 nM	6.42	7.40			Selectivity ratio (Homo sapiens [2]): 4; Selectivity ratio (Homo sapiens [5]): 4; Selectivity ratio (Homo sapiens [10]): 4
C=CC(=O)Nc1ccccc1Nc1nc(N[C@H]2CC[C@H](N(C)C)CC2)ncc1Cl	7.14	770 µM (≈ 320 µg/mL)	< 5.00	0.9	4	6.92	200 nM	7.05	7.07	25 µL/min/mg	< 3 µL/min/mg	Selectivity ratio (Homo sapiens [12]): 4; Selectivity ratio (Homo sapiens [13]): 4; Selectivity ratio (Homo sapiens [14]): 4
C=CC(=O)Nc1ccccc1Nc1nc(Nc2ccnn2C)ncc1Cl	7.32	520 µM (≈ 192 µg/mL)	6.92	2.4	7	7.04	120 nM	7.89	8.00	120 µL/min/mg	42 µL/min/mg	Selectivity ratio (Homo sapiens [16]): 7; Selectivity ratio (Homo sapiens [5]): 7; Selectivity ratio (Homo sapiens [12]): 7; Selectivity ratio (Homo sapiens [14]): 7; Selectivity ratio (Homo sapiens [17]): 7
CC(C)Nc1cc(-c2c[nH]c(C(=O)N[C@H](CO)c3cccc(Cl)c3)c2)c(Cl)cn1 [ULIXERTINIB]		8.5 µM (≈ 3.68 µg/mL)		> 4		6.74						
CCC(=O)Nc1ccccc1Nc1nc(NC2CCOCC2)ncc1Cl	< 4.52					5.18	> 30000 nM	5.40	6.32			
O=C(Nc1ccc2[nH]nc(-c3ccncc3)c2c1)[C@@H]1CCN(CC(=O)N2CCN(c3ccc(-c4ncccn4)cc3)CC2)C1		< 2.1 µM		3.2		7.15						
CNC(=O)c1ccc(F)cc1Nc1cc(Nc2cc(C)nn2C)ncc1C(F)(F)F	5.06	15 µM (≈ 6.34 µg/mL)	< 5.00	3.8		5.85	5100 nM	6.47	7.36			Selectivity ratio (Homo sapiens [16]): 10; Selectivity ratio (Homo sapiens [2]): 10; Selectivity ratio (Homo sapiens [18]): 10; Selectivity ratio (Homo sapiens [19]): 10; Selectivity ratio (Homo sapiens [20]): 10; Selectivity ratio (Homo sapiens [5]): 10; Selectivity ratio (Homo sapiens [21]): 10; Selectivity ratio (Homo sapiens [22]): 10; Selectivity ratio (Homo sapiens [10]): 10; Selectivity ratio (Homo sapiens [17]): 10
CCS(=O)(=O)N1CCc2cnc(NC3CCOCC3)nc2C1	5.00						> 30000 nM	< 5.00	5.05			
C=CC(=O)Nc1ccccc1Nc1nc(Nc2ccnn2C)ncc1C	7.18	990 µM (≈ 346 µg/mL)	6.59	2.1		6.62	280 nM	7.33	7.41	33 µL/min/mg	19 µL/min/mg	
CCS(=O)(=O)Nc1ccc2[nH]nc(-c3ccncc3)c2c1	5.00					< 4.52	> 30000 nM	5.74	6.55			
C=CC(=O)Nc1ccccc1Nc1cc(NC2CCOCC2)ncc1Cl	6.92	40 µM (≈ 14.9 µg/mL)	< 5.00	2.5	2	6.17	400 nM	7.22	7.38	270 µL/min/mg	24 µL/min/mg	Selectivity ratio (Homo sapiens [12]): 2
C=CC(=O)Nc1ccccc1Nc1nc(NC2CCOCC2)ncc1Cl	7.72	46 µM (≈ 17.2 µg/mL)	< 5.00	2.7	4	7.24	69 nM	8.27	8.07	200 µL/min/mg	67 µL/min/mg	T1/2 [23]: 2.53 h; Selectivity ratio (Homo sapiens [16]): 4; Activity [24]: Active; Stability [25]: Stable; Selectivity ratio (Homo sapiens [14]): 4; Selectivity ratio (Homo sapiens [17]): 4
C=CC(=O)Nc1ccccc1Nc1nc(NC2CCOCC2)ncc1C	6.77	170 µM (≈ 60.1 µg/mL)	< 5.00	2	2	6.33	740 nM	7.06	7.11	59 µL/min/mg	13 µL/min/mg	Selectivity ratio (Homo sapiens [12]): 2
C=CS(=O)(=O)N1CCc2[nH]nc(-c3ccnc(C)c3)c2C1	6.42	300 µM (≈ 91.3 µg/mL)	5.31	1.6	5	5.85	1000 nM	6.96	7.13			Selectivity ratio (Homo sapiens [12]): 5; Selectivity ratio (Homo sapiens [14]): 5
C=CS(=O)(=O)Nc1ccc2[nH]nc(-c3ccncc3)c2c1	6.92	7 µM (≈ 2.1 µg/mL)	< 5.00	2.2	8	5.89	470 nM	7.77	8.12			Selectivity ratio (Homo sapiens [16]): 8; Activity [24]: Active; Selectivity ratio (Homo sapiens [21]): 8; Selectivity ratio (Homo sapiens [14]): 8; Selectivity ratio (Homo sapiens [17]): 8
COc1cc(O)c2c(c1)/C=C/C[C@H](O)[C@@H](O)C(=O)/C=C/C[C@H](C)OC2=O	5.80	47 µM (≈ 17 µg/mL)	5.47	1.6		5.39	5700 nM	5.43	5.29			
CNC(=O)c1ccccc1Nc1cc(NC2CCOCC2)ncc1Cl	5.12	290 µM (≈ 105 µg/mL)	< 5.00	2.8			10000 nM		6.59			

Reference: ChEMBL document CHEMBL3588785 (J Med Chem, 2015)
